Experimental data from publication PMC9065995 (RSC Advances, 2019).
In brackets after ≈: the same amount, converted by molar mass. Starred links: 1 amine or outer side, 2 acyl side, 3 side chain; linkers in the order of their positions; H or OH if unused. Positions of bridges follow the written chain, without caps; N, C: chain ends. Non-standard residues stand in square brackets, D forms with d. Residues, ends and D or L forms follow the SMILES beside them. Chains are numbered I, II in the order given. Actinocin(9to1) = Cc1c2oc3c(C)ccc(C(=O)[*:1])c3nc-2c(C(=O)[*:2])c(N)c1=O; NMeV = CN[C@H](C(=O)O)C(C)C; Sar = CNCC(=O)O

Key:
Type in all cases: cell-based
HeLa = experiment: SRB cytostatic activity assay, HeLa; details: Homo sapiens, 72 h, read-out: Cytostatic activity IC50 HeLa
In short: (§1)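 Media were EMEM (KB, HepG2, U-87), RPMI 1640 (HeLa), F-12K (A-549), DMEM (MCF-7) and fibroblast growth medium (HDF), all with 10% FBS, at 37 °C and 5% CO2. About 10^4 cells/well grew 24 h, then test compound was added at 0.1–20 μg mL−1 (six levels) for 72 h. Cells were TCA-fixed 1 h at 4 °C, stained with 0.4% SRB, solubilised in Tris, read at A490; IC50, N = 3.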

HepG2 = experiment: SRB cytostatic activity assay, HepG2; details: Homo sapiens, HepG2, 72 h, read-out: Cytostatic activity IC50 HepG2
In short: as §1

HDF = experiment: SRB cytostatic activity assay, normal control HDF; details: 72 h, read-out: Cytostatic activity IC50 HDF
In short: as §1

KB = experiment: SRB cytostatic activity assay, KB; details: Homo sapiens, 72 h, read-out: Cytostatic activity IC50 KB
In short: as §1

A-549 = experiment: SRB cytostatic activity assay, A-549; details: Homo sapiens, A549, 72 h, read-out: Cytostatic activity IC50 A-549
In short: as §1

U-87 MG = experiment: SRB cytostatic activity assay, U-87 MG; details: Homo sapiens, 72 h, read-out: Cytostatic activity IC50 U-87 MG
In short: as §1

| IC50 (HeLa) [µg/mL] | IC50 (HepG2) [µg/mL] | IC50 (KB) [µg/mL] | IC50 (A-549) [µg/mL] | IC50 (U-87 MG) [µg/mL] | SMILES | IC50 (HDF) [µg/mL] |
| --- | --- | --- | --- | --- | --- | --- |
| 1.13 ± 0.01 (≈ 0.9 µM) | 1.19 ± 0.02 (≈ 0.948 µM) | 1.07 ± 0.05 (≈ 0.852 µM) | 1.03 ± 0.83 (≈ 0.82 µM) | 0.92 ± 0.59 (≈ 0.733 µM) | Cc1c2oc3c(C)ccc(C(=O)N[C@@H]4C(=O)N[C@H](C(C)C)C(=O)N5CCC[C@H]5C(=O)N(C)CC(=O)N(C)[C@@H](C(C)C)C(=O)O[C@@H]4C)c3nc-2c(C(=O)N[C@@H]2C(=O)N[C@H](C(C)C)C(=O)N3CCC[C@H]3C(=O)N(C)CC(=O)N(C)[C@@H](C(C)C)C(=O)O[C@@H]2C)c(N)c1=O [Actinomycin, Actinomycin D] (I: T[dV]P[Sar][NMeV] / II: T[dV]P[Sar][NMeV]; ester I:1-I:C, II:1-II:C; linker I:N-II:N via Actinocin(9to1)) | 2.28 ± 0.11 (≈ 1.82 µM) |
| 1.4 ± 0.08 (≈ 5.76 µM) | 1.49 ± 0.04 (≈ 6.13 µM) | 0.95 ± 0.02 (≈ 3.91 µM) | 1.17 ± 0.21 (≈ 4.81 µM) | 1.03 ± 0.25 (≈ 4.23 µM) | Nc1ccn([C@@H]2O[C@H](CO)[C@@H](O)[C@@H]2O)c(=O)n1 [Cytarabine] | 1.94 ± 0.01 (≈ 7.98 µM) |
